Reference: publication PMC4550085 (Chemical communications (Cambridge, England), 2015)

Columns and labels:
[1] = cited from earlier work
HeLa cells [2] = assay: FACS analysis of cytosolic delivery of NF-labelled CPPs; format: cell-based; details: 2 h; for cytosolic delivery efficiency relative to Tat: 5 µM NF-labelled peptides; for Cytosolic delivery (MFI^NF, %): relative to Tat (100%), 5 µM NF-labelled peptide
How it was run: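 HeLa cells were exposed for 2 h to 5 µM naphthofluorescein-labelled peptide and analysed by FACS with excitation at 633 nm. Background fluorescence was subtracted from the mean fluorescence intensity (MFI). Values are relative to the Tat conjugate (100%) and are mean ± SD of three independent experiments.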

[3] = pH titration of fluorescence intensity of the dyes and CPP-dye adducts; format: physicochemical
HeLa cells [4] = assay: MTT cytotoxicity assay; format: cell-based; details: up to 25 µM concentration
HeLa cells [5] = assay: FACS analysis of total cellular uptake of Rho-labelled CPPs; format: cell-based; details: for Total cellular uptake (MFI^Rho, %): relative to Tat (100%), 5 µM Rho-labelled peptide, 2 h
How it was run: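 Total uptake: HeLa cells were treated for 2 h with 5 µM rhodamine-labelled peptide and analysed by FACS with excitation at 561 nm. MFI was background-subtracted. Values are relative to the Tat conjugate (100%) and are mean ± SD of three independent experiments.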

[6] = previously shown; cited from earlier work
HeLa cells [7] = assay: Endosomal escape efficiency calculated from NF and Rho MFI; format: cell-based; details: for Endosomal escape efficiency (γ, %): relative to Tat (100%), calculated from MFI^NF/MFI^Rho; for endosomal escape efficiency relative to Tat: γ=(MFI NF/MFI Rho)/(MFI Tat NF/MFI Tat Rho), HeLa cells, 5 µM
HeLa cells [8] = assay: Live-cell confocal microscopy of labelled CPPs; format: cell-based; details: 5 µM for 2 h

Substance: cyclo(FΦRRRRQ) (head to tail) [cFΦR4]
- cytosolic delivery efficiency relative to Tat, pCAP-based assay [1]: 12 fold
- cytosolic delivery efficiency relative to Tat (HeLa cells [2]): ~ 10 fold
- Cytosolic delivery (MFI^NF, %) (HeLa cells [2]): 1006%
- pH profile of CPP-dye adduct compared with the unmodified dye ([3]; dye attached to the glutamine side chain of cFΦR4, pH titration): essentially identical pH profiles
- cytotoxicity, MTT assay (HeLa cells [4]): Neither peptide showed any significant toxicity
- total cellular uptake relative to Tat (HeLa cells [5]; 5 µM Rho-labelled peptides): 2.3 fold
- cytosolic delivery efficiency relative to Tat and R9 [6]: 4–12 fold
- Endosomal escape efficiency (γ, %) (HeLa cells [7]): 433%
- endosomal escape efficiency relative to Tat (HeLa cells [7]): 4.3 fold

Substance: nonaarginine [R9]
- cytosolic delivery efficiency relative to Tat, pCAP-based assay [1]: 3 fold
- intracellular fluorescence pattern (HeLa cells [8]): diffuse fluorescence in both cytoplasmic and nuclear regions
- cytosolic delivery efficiency relative to Tat (HeLa cells [2]): ~ 2 fold
- Cytosolic delivery (MFI^NF, %) (HeLa cells [2]): 197%
- Total cellular uptake (MFI^Rho, %) (HeLa cells [5]): 114%
- Endosomal escape efficiency (γ, %) (HeLa cells [7]): 173%
- endosomal escape efficiency relative to Tat (HeLa cells [7]): 1.7 fold

Substance: YGRKKRRQRRR [Tat]
- intracellular fluorescence pattern (HeLa cells [8]): diffuse fluorescence in both cytoplasmic and nuclear regions
- Cytosolic delivery (MFI^NF, %) (HeLa cells [2]): 100%
- Total cellular uptake (MFI^Rho, %) (HeLa cells [5]): 100%
- Endosomal escape efficiency (γ, %) (HeLa cells [7]): 100%

Substance: rhodamine
- change in fluorescence intensity with pH ([3]; pH range of 5–10, Ex/Em 545/590 nm): no significant change in fluorescence intensity
